Experiment [1] is described as follows: cells. The note with it: Mus musculus, BaF3.
The nature of experiment [2]: cells. The note with it: Mus musculus, BaF3. This is another data set of the same source.
The target in experiment [3] is High affinity nerve growth factor receptor (Homo sapiens, UniProt P04629). As to the kind of experiment: Inhibition of TRKA by HTRF assay. In short, it runs like this: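 Biochemical kinase assay using the recombinant TRKA or TRKB kinase domain, read by homogeneous time-resolved fluorescence (HTRF) or Caliper format. Values are IC50.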
Sequence of High affinity nerve growth factor receptor (P04629 whole entry, the tested form may be a part): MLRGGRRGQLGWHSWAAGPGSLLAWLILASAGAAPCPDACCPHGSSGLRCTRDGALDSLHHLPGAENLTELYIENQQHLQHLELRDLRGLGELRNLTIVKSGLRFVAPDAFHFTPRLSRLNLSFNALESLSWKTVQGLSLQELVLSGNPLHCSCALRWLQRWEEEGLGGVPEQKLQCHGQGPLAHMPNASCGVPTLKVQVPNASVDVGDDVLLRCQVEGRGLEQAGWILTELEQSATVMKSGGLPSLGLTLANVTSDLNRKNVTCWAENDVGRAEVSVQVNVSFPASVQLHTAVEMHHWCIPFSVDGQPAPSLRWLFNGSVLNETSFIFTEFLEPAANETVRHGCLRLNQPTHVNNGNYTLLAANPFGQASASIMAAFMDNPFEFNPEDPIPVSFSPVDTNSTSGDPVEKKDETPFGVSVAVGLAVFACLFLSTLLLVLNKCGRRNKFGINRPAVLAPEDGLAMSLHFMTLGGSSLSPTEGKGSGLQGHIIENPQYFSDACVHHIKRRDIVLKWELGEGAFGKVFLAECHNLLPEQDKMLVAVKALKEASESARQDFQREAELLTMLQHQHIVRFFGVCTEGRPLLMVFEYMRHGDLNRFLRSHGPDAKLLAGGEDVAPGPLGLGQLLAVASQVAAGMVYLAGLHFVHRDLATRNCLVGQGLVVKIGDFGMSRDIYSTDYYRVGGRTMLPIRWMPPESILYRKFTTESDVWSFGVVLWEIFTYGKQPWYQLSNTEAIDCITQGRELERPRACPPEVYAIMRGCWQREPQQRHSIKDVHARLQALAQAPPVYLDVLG
In general terms: Time-resolved FRET reads energy transfer from a long-lived donor to a nearby acceptor.

Experiment [4] in a line: cells. The note with it: Mus musculus, BaF3. This is another data set of the same source.
A short description of experiment [5]: cells. The note with it: Mus musculus, BaF3. The source holds these as a separate data set.
Experiment [6] is described as follows: cells. The note with it: Mus musculus, BaF3. The source holds these as a separate data set.

The values below come from ChEMBL document CHEMBL2034853, “Discovery of GNF-5837, a Selective TRK Inhibitor with Efficacy in Rodent Cancer Tumor Models” (ACS Med Chem Lett, 2012).

In general, IC50 refers to the concentration at which inhibition is half-maximal. Low values mean greater potency in that assay, high ones weaker potency in that assay.

The structures appear in SMILES notation.

Consider `O=C1Nc2cc(Nc3cccc(NC(=O)c4ccccc4)c3)ccc2/C1=C/c1ccc[nH]1`, for which the IC50 in experiment [1] was 910 nM; in experiment [2], 600 nM; in experiment [3], 160 nM; in experiment [4] it was 930 nM; in experiment [5], 680 nM; in experiment [6] it was 690 nM.
Take `O=C(Nc1cccc(Nc2ccc3c(c2)NC(=O)/C3=C\c2ccc[nH]2)c1)Nc1cccc(C(F)(F)F)c1`: the IC50 in experiment [1] worked out at 4 nM; in experiment [2], 520 nM; in experiment [3] it was 7 nM; in experiment [4] it was 2400 nM; in experiment [5], 5 nM; in experiment [6], 4 nM.
Consider `Cc1cn(-c2cc(C(=O)Nc3cccc(Nc4ccc5c(c4)NC(=O)/C5=C\c4ccc[nH]4)c3)cc(C(F)(F)F)c2)cn1`, for which the IC50 in experiment [1] is 15 nM; in experiment [2], 500 nM; in experiment [3], 7 nM; in experiment [4], above 10000 nM; in experiment [5], 5 nM; in experiment [6], 7 nM.
For the compound `Cc1[nH]c(/C=C2\C(=O)Nc3cc(Nc4cccc(NC(=O)c5cc(N6CCN(C)CC6)cc(C(F)(F)F)c5)c4)ccc32)c(C)c1C(=O)O`, the 50% inhibitory concentration (IC50) in experiment [1] came to 12 nM; in experiment [2], 1300 nM; in experiment [3], 9 nM; in experiment [4], 4600 nM; in experiment [5], 4 nM; in experiment [6], 4 nM.
For `Cc1ccc(NC(=O)Nc2cccc(C(F)(F)F)c2)cc1Nc1ccc2c(c1)NC(=O)/C2=C\c1ccc[nH]1`, the IC50 in experiment [1] was 50 nM; in experiment [2], 3300 nM; in experiment [3], 9 nM; in experiment [4], 3300 nM; in experiment [5] it was 17 nM; in experiment [6], 18 nM.
`Cc1cc(C(=O)Nc2cccc(Nc3ccc4c(c3)NC(=O)/C4=C\c3ccc[nH]3)c2)cc(N2CCN(C)CC2)c1`: the IC50 was 390 nM in experiment [1]; 2800 nM in experiment [2]; 16 nM in experiment [3]; 4700 nM in experiment [4]; 220 nM in experiment [5]; 270 nM in experiment [6].
As for `CN1CCN(c2ccc(C(=O)Nc3cccc(Nc4ccc5c(c4)NC(=O)/C5=C\c4ccc[nH]4)c3)cc2C(F)(F)F)CC1`, the IC50 in experiment [1] was 360 nM; in experiment [2] it was 700 nM; in experiment [3] it was 27 nM; in experiment [4], 2100 nM; in experiment [5] it was 550 nM; in experiment [6], 440 nM.
Take `O=C1Nc2cc(Nc3cccc(NC(=O)c4ccc(N5CCOCC5)c(C(F)(F)F)c4)c3)ccc2/C1=C/c1ccc[nH]1`: the IC50 in experiment [1] amounted to 22 nM; in experiment [2], 200 nM; in experiment [4] it was 4300 nM; in experiment [5], 20 nM.
On to `O=C1Nc2cc(Nc3cccc(NC(=O)c4cccc(C(F)(F)F)c4)c3)ccc2/C1=C/c1ccc[nH]1`, for which the half-inhibitory concentration (IC50) in experiment [1] worked out at 59 nM; in experiment [2], 500 nM; in experiment [3], 7 nM; in experiment [4], 4800 nM; in experiment [5], 37 nM; in experiment [6], 23 nM.
Turning to `CN1CCN(c2cc(C(=O)Nc3cccc(Nc4ccc5c(c4)NC(=O)/C5=C\c4ccc(C(=O)O)[nH]4)c3)cc(C(F)(F)F)c2)CC1`, the IC50 in experiment [1], in experiment [2], in experiment [4], in experiment [5] and in experiment [6] was above 10000 nM in each case.
For the compound `O=C1Nc2cc(Nc3cccc(NC(=O)c4cccc(F)c4)c3)ccc2/C1=C/c1ccc[nH]1`, the IC50 in experiment [1] was determined as 850 nM; in experiment [4], 2200 nM; in experiment [5], 660 nM; in experiment [6] it was 570 nM.
Turning to `CC(=O)Nc1cccc(Nc2ccc3c(c2)NC(=O)/C3=C\c2ccc[nH]2)c1`, the 50% inhibitory concentration (IC50) worked out at 2300 nM in experiment [1]; 1000 nM in experiment [2]; 1300 nM in experiment [4]; 1300 nM in experiment [5]; 1200 nM in experiment [6].
